Results from different studies.
Each line is one published result; the experiments were not run side by side.
Target: Mitogen-activated protein kinase kinase kinase 1 (MAP3K1, Homo sapiens, UniProt Q13233)

Structure (SMILES)	effect on	method	concentration	remaining binding [%]
CN(C)c1ncc(F)c(-c2cnn3ncccc23)n1	binding		1 µM	80
CNC(=O)Nc1ccc2c(c1)CC[C@@]21OC(=O)N(CC(=O)N(Cc2ccc(F)cc2)[C@@H](C)C(F)(F)F)C1=O	cell-free assay	competition with immobilised ligand	1 µM	68
c1cncc(-c2cccc(Nc3nccc(NC4CCCCC4)n3)c2)c1	binding	competition with immobilised ligand	10 µM	79
Cc1cc(NC(=O)c2cccc(S(F)(F)(F)(F)F)c2)cc(-n2ccn3nc(-c4cccnc4)cc23)c1	cell-free assay	competition with immobilised ligand	1 µM	90
CNC(=O)[C@@H]1CC[C@@H](n2c(-c3ccc4cnccc4c3)nc3ccc(C(=O)NCc4cccc(C(N)=O)c4)cc32)C1	binding	competition with immobilised ligand	1 µM	95
Cc1cnn2ncc(-c3ccnc(N(C)C)n3)c2c1	binding		1 µM	91
O=C(c1ccc(Nc2ncc(Cl)c(-c3ccc(Cl)s3)n2)cc1)N1CCC(N2CCCC2)CC1	binding	competition with immobilised ligand	1 µM	90
C=CC(=O)N1CCC(C(=O)NCC(=O)N2CCN(c3nc(-c4cnc(N)nc4C(F)F)nc(N4CCOCC4)n3)CC2)CC1	binding	competition with immobilised ligand	1 µM	93
O=C(N1CCS(=O)(=O)CC1)N1C[C@H](c2ccc(OC(F)(F)F)cc2)C[C@H](c2nc(C3CC3)no2)C1	cell-free assay	competition with immobilised ligand	1 µM	100
O=C(Nc1c[nH]nc1C(=O)NC1CCNCC1)c1cc(F)cc(F)c1	binding	competition with immobilised ligand	1 µM	84
COc1ccnn2ncc(-c3ccnc(N(C)C)n3)c12	binding		1 µM	100
O=C1NC(c2ccccn2)Sc2ccccc21 (stereo not shown)	cell-free assay	competition with immobilised ligand	1 µM	55
CCN1CCN(Cc2ccc(C(=O)Nc3ccc(C)c(Oc4ccc5c(c4)CC(=O)N5)c3)cc2C(F)(F)F)CC1	binding	competition with immobilised ligand	1 µM	100
O=C(c1ccc(Nc2nccc(-c3cc4ccccc4s3)n2)cc1)N1CCC(N2CCCC2)CC1	binding	competition with immobilised ligand	1 µM	98
F[C@@H]1CCN(c2nccc(-c3cnn4ncccc34)n2)C1	binding		1 µM	100
COc1ncc2cc3ccccc3nc2c1C#N	cell-free assay	competition with immobilised ligand	5 µM	99
N[C@H]1CCN(c2nccc(-c3cnn4ncccc34)n2)C1	binding		1 µM	98
O=C(NCCCN1CCOCC1)c1ccc(Nc2nccc(-c3cc4ccccc4s3)n2)cc1	binding	competition with immobilised ligand	1 µM	92
C[C@H]1CCN(c2nccc(-c3cnn4ncccc34)n2)C1	binding		1 µM	83
CNC(=O)Nc1ccc2c(c1)[C@@]1(CC2)OC(=O)N(CC(=O)N(Cc2ccc(F)cc2)[C@@H](C)C(F)(F)F)C1=O	cell-free assay	competition with immobilised ligand	1 µM	95
CN(CCCC(F)(F)F)c1nccc(-c2cnn3ncccc23)n1	binding		1 µM	75
COc1ccc2c(c1)O[C@@H](c1ccc(OC)c(OC)c1)C[C@H]2NC(=O)C1(c2ccc3c(c2)OC(F)(F)O3)CC1	cell-free assay	competition with immobilised ligand	1 µM	77
